# B1: NELF-E aptamer (parent)
# chain: CCCAACGACUGCCGAGCGAGAUUACGCUUGAGCGCCCCACUGAGGAUGCCCACGGGCGAUUGGGGCACGG
# Variants of: B1
# Test: HiTS-RAP
# Conditions: with NELF-E (Drosophila)
# Procedure, shortened: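 Aptamer DNA templates carrying a T7 promoter and ter site were sequenced on an Illumina GAIIx flowcell, then transcribed in situ by T7 RNA polymerase and halted by GST-Tus (30 minutes, 37°C). Clusters were imaged after 30-minute room-temperature equilibration with NELF-E-mOrange at 0.064 to 1000 nM in HEPES binding buffer, and only the first binding curve was used. Intensities were normalised to sequencing intensity and averaged per sequence. Kd came from weighted Hill fits, keeping fits with variance below 1,000,000.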
row,Variant,Kd [nM]
1,G7U C25G,5.61
2,G7U C25U,5.7
3,G7U C27G,5.97
4,G7U C27U,5.11
5,G7U C33G,5.51
6,G7U C33U,6.35
7,G7U C35A,8.62
8,G7U C35U,8.9
9,G7U C36U,7.87
10,G7U C37A,20.8
11,G7U C37G,11.1
12,G7U C37U,10.5
13,G7U C38U,8.98
14,G7U C40U,80.4
15,G7U C50U,9.77
16,G7U C51U,7.54
17,G7U C53U,4.6
18,G7U C57U,6.23
19,G7U C66U,6.12
20,G7U G11A,6.15
21,G7U G11U,6.5
22,G7U G14A,6.59
23,G7U G14U,6.73
24,G7U G16A,6.97

row,Variant,Kd [nM]
1,G7U G16U,7.06
2,G7U G18A,5.43
3,G7U G18U,6.84
4,G7U G20A,7.33
5,G7U G20U,7.06
6,G7U G26A,5.82
7,G7U G26U,6.93
8,G7U G30A,6.35
9,G7U G30U,7.92
10,G7U G32A,4.74
11,G7U G34A,7.85
12,G7U G34U,7.8
13,G7U G42A,59
14,G7U G42U,17.4
15,G7U G44U,16.7
16,G7U G45A,21.8
17,G7U G48A,12
18,G7U G54A,15.7
19,G7U G54U,5.44
20,G7U G55A,7.6
21,G7U G55U,6.97
22,G7U G56A,9.43
23,G7U G56U,7.83
24,G7U G62A,25.2

row,Variant,Kd [nM]
1,G7U G62U,7.8
2,G7U G63A,19.9
3,G7U G63U,15.8
4,G7U G64A,8.36
5,G7U G64U,7.33
6,G7U G65A,4.96
7,G7U G65U,7.38
8,G7U U10A,7.85
9,G7U U10C,5.96
10,G7U U10G,5.68
11,G7U U22A,6.43
12,G7U U22C,5.8
13,G7U U22G,6.14
14,G7U U23C,4.06
15,G7U U23G,6.08
16,G7U U28A,5.51
17,G7U U28C,9.32
18,G7U U28G,8.81
19,G7U U29A,5.71
20,G7U U29C,6.86
21,G7U U29G,6.33
22,G7U U41A,64.3
23,G7U U41C,91.2
24,G7U U41G,6.05

row,Variant,Kd [nM]
1,G7U U47A,12.9
2,G7U U47G,7.97
3,G7U U60C,10.9
4,G7U U61A,39.5
5,G7U U61C,79
6,A8C,6.72
7,A8C C9G,7.53
8,A8C C13G,6.73
9,A8C U10G,6.49
10,A8C U22G,7.46
11,A8C U23G,7.61
12,A8C U29G,8.24
13,A8G,5.44
14,A8G A15G,6.29
15,A8G A15U,5.54
16,A8G A19G,5.51
17,A8G A19U,5.53
18,A8G A21G,6.28
19,A8G A21U,5.17
20,A8G A24G,6.27
21,A8G A24U,5.52
22,A8G A31G,7.13
23,A8G A31U,5.68
24,A8G A39G,12.8

row,Variant,Kd [nM]
1,A8G A39U,21.7
2,A8G A43G,23.7
3,A8G A43U,63.6
4,A8G A46G,17.8
5,A8G A52G,4.33
6,A8G A52U,15.5
7,A8G A59G,89.2
8,A8G A59U,57.1
9,A8G A67G,6.62
10,A8G A67U,6.63
11,A8G C9A,7.04
12,A8G C9G,5.53
13,A8G C9U,5.53
14,A8G C12G,5.74
15,A8G C12U,5.09
16,A8G C13A,6.62
17,A8G C13G,5.95
18,A8G C13U,4.41
19,A8G C17G,5.53
20,A8G C17U,4.94
21,A8G C25U,5.14
22,A8G C33U,5.16
23,A8G C36U,6.33
24,A8G C37U,10.1

row,Variant,Kd [nM]
1,A8G C49U,16.8
2,A8G C51U,6.89
3,A8G C53U,4.94
4,A8G C57U,6
5,A8G C66U,5.01
6,A8G G11A,6.3
7,A8G G11U,6.74
8,A8G G14A,6.2
9,A8G G14U,7.09
10,A8G G16A,5.75
11,A8G G16U,6.76
12,A8G G18A,6.78
13,A8G G18U,7.18
14,A8G G20A,5.52
15,A8G G20U,6.35
16,A8G G26A,4.49
17,A8G G30A,4.89
18,A8G G30U,4.7
19,A8G G32A,5.07
20,A8G G34A,4.84
21,A8G G42A,44.1
22,A8G G44A,39.3
23,A8G G48A,11.7
24,A8G G54A,14.6

row,Variant,Kd [nM]
1,A8G G55A,10
2,A8G G55U,7.12
3,A8G G56A,10
4,A8G G56U,6.49
5,A8G G58U,20.1
6,A8G G63A,16.1
7,A8G G63U,11
8,A8G G64A,7.44
9,A8G G65A,5.32
10,A8G G65U,8.03
11,A8G U10A,5.37
12,A8G U10C,5.52
13,A8G U10G,5.44
14,A8G U22C,5.08
15,A8G U22G,5.75
16,A8G U23C,4.62
17,A8G U23G,5.8
18,A8G U28A,4.13
19,A8G U28C,7.19
20,A8G U28G,6.24
21,A8G U29A,7.95
22,A8G U29C,5.69
23,A8G U29G,5.77
24,A8G U41G,6.37

row,Variant,Kd [nM]
1,A8G U47A,10.9
2,A8G U47G,7.16
3,A8G U61A,29.3
4,A8G U61C,70.8
5,A8U,5.54
6,A8U A15G,5.78
7,A8U A15U,7.15
8,A8U A19G,6.26
9,A8U A19U,6.78
10,A8U A21G,6.05
11,A8U A21U,7.37
12,A8U A24G,6.05
13,A8U A31G,8.05
14,A8U A31U,7.11
15,A8U A39U,28.6
16,A8U A43G,25.7
17,A8U A43U,104
18,A8U A46G,50
19,A8U A46U,43.1
20,A8U A52G,5.67
21,A8U A52U,17.4
22,A8U A59G,47.2
23,A8U A67G,5.61
24,A8U A67U,7.42

row,Variant,Kd [nM]
1,A8U C9G,6.03
2,A8U C9U,6.55
3,A8U C12G,6.15
4,A8U C12U,5.4
5,A8U C13A,7.3
6,A8U C13G,6.33
7,A8U C13U,4.96
8,A8U C17G,6.07
9,A8U C17U,5.13
10,A8U C25G,6.83
11,A8U C25U,6.08
12,A8U C27U,4.24
13,A8U C33U,6.3
14,A8U C35U,12.5
15,A8U C36U,8.33
16,A8U C37A,22.1
17,A8U C37U,13.2
18,A8U C38U,8.93
19,A8U C40G,8.55
20,A8U C50U,10.4
21,A8U C51U,10.8
22,A8U C53U,3.63
23,A8U C57U,5.42
24,A8U C66U,5.31

row,Variant,Kd [nM]
1,A8U G11A,6.46
2,A8U G11U,6.61
3,A8U G14A,7.4
4,A8U G14U,6.76
5,A8U G16A,6.74
6,A8U G16U,7.54
7,A8U G18A,5.68
8,A8U G18U,5.91
9,A8U G20U,6.62
10,A8U G26A,4.2
11,A8U G30A,5.46
12,A8U G34A,6.21
13,A8U G42A,71.2
14,A8U G44U,25.7
15,A8U G54A,11.3
16,A8U G55A,8.25
17,A8U G55U,7.57
18,A8U G56A,16.7
19,A8U G56U,6.41
20,A8U G62A,19.2
21,A8U G62U,10
22,A8U G63A,15.3
23,A8U G63U,11.1
24,A8U G64A,8.34

row,Variant,Kd [nM]
1,A8U G64C,7.62
2,A8U G64U,9.52
3,A8U G65A,5.1
4,A8U G65U,8.03
5,A8U U10A,6.91
6,A8U U10C,5.96
7,A8U U10G,5.41
8,A8U U22C,5.14
9,A8U U22G,6.1
10,A8U U23C,5.3
11,A8U U23G,6.17
12,A8U U28A,5.05
13,A8U U28C,8.73
14,A8U U28G,7.11
15,A8U U29A,4.61
16,A8U U29C,6.56
17,A8U U29G,5.87
18,A8U U41C,85.6
19,A8U U41G,6.19
20,A8U U47A,15.7
21,A8U U47G,5.6
22,A8U U61A,29.9
23,A8U U61C,71.4
24,C9A,5.07

row,Variant,Kd [nM]
1,C9A U10G,5.43
2,C9A U22G,3.88
3,C9G,5.17
4,C9G A15G,6.64
5,C9G A15U,7.39
6,C9G A19G,5.58
7,C9G A19U,7.14
8,C9G A21G,6.86
9,C9G A21U,6.36
10,C9G A24G,5.84
11,C9G A24U,7.67
12,C9G A31G,8.03
13,C9G A31U,7.5
14,C9G A39G,9.62
15,C9G A39U,29.8
16,C9G A43G,30.4
17,C9G A43U,80.5
18,C9G A46G,47.4
19,C9G A46U,68.3
20,C9G A52C,7.38
21,C9G A52G,4.79
22,C9G A52U,14.9
23,C9G A59G,64.3
24,C9G A59U,30.4

row,Variant,Kd [nM]
1,C9G A67G,6.17
2,C9G A67U,8.77
3,C9G C12A,4.67
4,C9G C12G,5.75
5,C9G C12U,5.9
6,C9G C13A,7.19
7,C9G C13G,5.48
8,C9G C13U,5.15
9,C9G C17G,5.43
10,C9G C17U,4.67
11,C9G C25G,6.33
12,C9G C25U,7.05
13,C9G C27U,4.83
14,C9G C33U,5.9
15,C9G C35G,7.59
16,C9G C35U,14.3
17,C9G C36U,8.98
18,C9G C37A,15.8
19,C9G C37U,16.1
20,C9G C38U,8.24
21,C9G C49U,23.1
22,C9G C50A,23.5
23,C9G C50G,7.4
24,C9G C50U,13.5

row,Variant,Kd [nM]
1,C9G C51A,8.9
2,C9G C51U,8.2
3,C9G C53U,4.66
4,C9G C57U,7.56
5,C9G C66U,5.54
6,C9G G11A,6.35
7,C9G G11U,6
8,C9G G14A,6.55
9,C9G G14U,6.47
10,C9G G16A,5.72
11,C9G G16U,6.45
12,C9G G18A,6.15
13,C9G G18U,6.65
14,C9G G20A,6.64
15,C9G G20U,7.26
16,C9G G26A,5.39
17,C9G G26U,8.09
18,C9G G30A,4.33
19,C9G G30U,6.64
20,C9G G32A,4.88
21,C9G G34A,9.14
22,C9G G42A,56.8
